Experiment [1] has as its target T1, Alpha-1A adrenergic receptor (Homo sapiens, UniProt P35348).
T1 sequence (P35348 whole entry): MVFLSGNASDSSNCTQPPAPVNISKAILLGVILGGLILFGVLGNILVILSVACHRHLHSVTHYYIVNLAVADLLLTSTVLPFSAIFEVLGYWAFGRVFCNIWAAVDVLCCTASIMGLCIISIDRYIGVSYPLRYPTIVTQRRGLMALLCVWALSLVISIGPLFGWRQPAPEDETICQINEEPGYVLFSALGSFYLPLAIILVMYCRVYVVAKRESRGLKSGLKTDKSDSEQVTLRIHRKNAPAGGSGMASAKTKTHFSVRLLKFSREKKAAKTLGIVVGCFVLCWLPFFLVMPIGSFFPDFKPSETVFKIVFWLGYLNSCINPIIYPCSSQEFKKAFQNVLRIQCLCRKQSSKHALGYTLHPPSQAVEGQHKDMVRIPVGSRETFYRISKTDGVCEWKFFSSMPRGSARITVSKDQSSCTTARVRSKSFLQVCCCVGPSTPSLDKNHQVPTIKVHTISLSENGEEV
Description: Antagonist activity at adrenergic alpha1A receptor (unknown origin) by firefly and renilla dual glo luciferase assay. A digest of the protocol:
(§1)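 Firefly and Renilla luciferase activities (RLU) were read by luminometer with the Dual-Glo kit, following the manufacturer's protocol. IC50 values were derived from three independent experiments.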

Experiment [2] has as its target T2, Alpha-1B adrenergic receptor (Homo sapiens, UniProt P35368).
T2 sequence (P35368 whole entry): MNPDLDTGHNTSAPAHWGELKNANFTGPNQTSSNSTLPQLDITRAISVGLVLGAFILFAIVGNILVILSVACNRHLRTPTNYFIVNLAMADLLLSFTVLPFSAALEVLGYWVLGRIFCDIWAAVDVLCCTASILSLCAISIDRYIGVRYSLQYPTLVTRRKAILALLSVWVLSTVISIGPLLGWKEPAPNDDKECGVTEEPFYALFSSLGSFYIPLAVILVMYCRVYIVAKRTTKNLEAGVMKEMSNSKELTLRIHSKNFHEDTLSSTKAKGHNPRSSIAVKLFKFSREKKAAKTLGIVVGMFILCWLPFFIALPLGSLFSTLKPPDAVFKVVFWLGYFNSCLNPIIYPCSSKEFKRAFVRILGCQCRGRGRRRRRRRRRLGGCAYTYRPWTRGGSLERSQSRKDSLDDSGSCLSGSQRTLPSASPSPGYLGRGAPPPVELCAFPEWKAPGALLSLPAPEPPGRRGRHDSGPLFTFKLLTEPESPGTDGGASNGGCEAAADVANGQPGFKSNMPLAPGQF
Description: Antagonist activity at adrenergic alpha1B receptor (unknown origin) by firefly and renilla dual glo luciferase assay. A digest of the protocol:
as §1

In experiment [3] the target is T3, Alpha-1D adrenergic receptor (Homo sapiens, UniProt P25100).
T3 sequence (P25100 whole entry): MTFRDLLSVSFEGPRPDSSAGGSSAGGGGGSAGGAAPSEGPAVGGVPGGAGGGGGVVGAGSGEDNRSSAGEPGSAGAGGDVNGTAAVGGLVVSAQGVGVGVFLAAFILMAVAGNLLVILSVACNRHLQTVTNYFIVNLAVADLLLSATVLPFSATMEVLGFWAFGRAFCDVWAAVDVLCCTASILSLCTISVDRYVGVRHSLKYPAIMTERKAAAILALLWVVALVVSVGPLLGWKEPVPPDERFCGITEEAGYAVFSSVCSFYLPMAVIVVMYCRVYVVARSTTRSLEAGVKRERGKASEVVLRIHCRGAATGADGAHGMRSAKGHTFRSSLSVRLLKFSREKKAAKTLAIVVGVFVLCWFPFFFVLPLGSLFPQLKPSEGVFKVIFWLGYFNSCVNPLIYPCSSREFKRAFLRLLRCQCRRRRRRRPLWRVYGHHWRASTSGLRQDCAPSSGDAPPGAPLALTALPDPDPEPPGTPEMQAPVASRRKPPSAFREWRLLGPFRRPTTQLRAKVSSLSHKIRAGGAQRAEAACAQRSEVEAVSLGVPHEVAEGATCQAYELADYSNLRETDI
Description: Antagonist activity at adrenergic alpha1D receptor (unknown origin) by firefly and renilla dual glo luciferase assay. A digest of the protocol:
as §1

Experiment [4] is filed under the species Homo sapiens. Description: Selectivity ratio of IC50 for adrenergic alpha1B receptor (unknown origin) to IC50 for adrenergic alpha1A receptor (unknown origin).
For experiment [5], the species on record is Homo sapiens. Description: Selectivity ratio of IC50 for adrenergic alpha1B receptor (unknown origin) to IC50 for adrenergic alpha1D receptor (unknown origin).

On to `O=C1c2ccccc2C(=O)N1Cc1ccc(CCN2CCN(c3ccccc3)CC2)cc1`, for which the IC50 (commonly the concentration at which inhibition is half-maximal) in experiment [1] worked out at 151 nM; in experiment [2], 875 nM; in experiment [3], 1760 nM. The Ratio IC50 stood at 5.8 in the experiment filed under Homo sapiens [4] and 0.5 in the experiment filed under Homo sapiens [5].
The matching figures for `N#Cc1ccc(N2CCN(CCc3ccc(CN4C(=O)c5ccccc5C4=O)cc3)CC2)cc1`: 89.2 nM, 769 nM, 63.5 nM, 8.6 and 12.1.
For `O=C1c2ccccc2C(=O)N1Cc1ccc(CCN2CCN(c3ccc(F)cc3)CC2)cc1` the same measures were 229 nM, 684 nM, 122 nM, 3 and 5.6.
For `O=C1c2ccccc2C(=O)N1Cc1ccc(CCN2CCN(c3ccc(Cl)cc3)CC2)cc1` the same measures were 552 nM, 794 nM, 35.2 nM, 1.4 and 22.6.
Take `CCOc1ccccc1N1CCN(CCc2ccc(CN3C(=O)c4ccccc4C3=O)cc2)CC1`: the IC50 in experiment [1] was determined as 32.4 nM; in experiment [2] it was 433 nM; in experiment [3], 240 nM. The figures for the Ratio IC50 in the experiment listed under Homo sapiens [4] and in the experiment listed under Homo sapiens [5] were 13.4 and 1.8, respectively.
For `Cc1ccc(N2CCN(CCc3ccc(CN4C(=O)c5ccccc5C4=O)cc3)CC2)cc1` the same measures were 2.03 nM, 28.9 nM, 344 nM, 14.2 and 0.08.
As for `O=C1c2ccccc2C(=O)N1Cc1ccc(CCN2CCN(c3ccccc3C(F)(F)F)CC2)cc1`, the IC50 in experiment [1] came to 384 nM; in experiment [2], 250 nM; in experiment [3], 164 nM. Also, the results for the Ratio IC50 in the experiment filed under Homo sapiens [4] and in the experiment filed under Homo sapiens [5] were 0.7 and 1.5, respectively.
The matching figures for `O=C1c2ccccc2C(=O)N1Cc1ccc(CCN2CCN(c3ccccc3F)CC2)cc1`: 96 nM, 1880 nM, 10600 nM, 19.5 and 0.2.
For `CC(=O)c1ccc(N2CCN(CCc3ccc(CN4C(=O)c5ccccc5C4=O)cc3)CC2)cc1` the same measures were 14.2 nM, 122 nM, 866 nM, 8.6 and 0.2.
As to `CS(=O)(=O)c1ccccc1N1CCN(CCc2ccc(CN3C(=O)c4ccccc4C3=O)cc2)CC1`, the IC50 stood at 46.4 nM in experiment [1], 199 nM in experiment [2] and 10.1 nM in experiment [3]. For the same compound, the Ratio IC50 in the experiment listed under Homo sapiens [4] came to 4.3; in the experiment listed under Homo sapiens [5], 19.8.
Turning to `COc1ccccc1N1CCN(CC(O)COc2cccc3ccccc23)CC1` (stereo not drawn) [NAFTOPIDIL], the values for the IC50 in experiment [1], in experiment [2] and in experiment [3] were 555 nM, 634 nM and 55.2 nM, respectively.
On to `Cc1ccccc1N1CCN(CCc2ccc(CN3C(=O)c4ccccc4C3=O)cc2)CC1`, for which the IC50 in experiment [1] worked out at 228 nM; in experiment [2], 949 nM; in experiment [3], 80600 nM. In addition, the Ratio IC50 in the experiment filed under Homo sapiens [4] was found to be 4.2; in the experiment listed under Homo sapiens [5], 0.01.
For `O=C1c2ccccc2C(=O)N1Cc1ccc(CCN2CCN(c3ccc(F)cc3F)CC2)cc1`, the values for the IC50 in experiment [1], in experiment [2] and in experiment [3] were 89.9 nM, 787 nM and 493 nM, respectively. The Ratio IC50 in the experiment filed under Homo sapiens [4] turned out to be 8.8; in the experiment filed under Homo sapiens [5], 1.6.
The matching figures for `Cc1ccc(Cl)cc1N1CCN(CCc2ccc(CN3C(=O)c4ccccc4C3=O)cc2)CC1`: 34.5 nM, 31.6 nM, 31.3 nM, 0.9 and 1.
The matching figures for `O=C1c2ccccc2C(=O)N1Cc1ccc(CCN2CCN(c3ccccc3Cl)CC2)cc1`: 15.2 nM, 781 nM, 36.6 nM, 51.5 and 21.3.
The matching figures for `O=C1c2ccccc2C(=O)N1Cc1ccc(CCN2CCN(c3ccc(C(F)(F)F)cc3)CC2)cc1`: 66.2 nM, 19.7 nM, 12.9 nM, 0.3 and 1.5.
Turning to `COc1ccc(N2CCN(CCc3ccc(CN4C(=O)c5ccccc5C4=O)cc3)CC2)cc1`, the IC50 in experiment [1] came out at 885 nM; in experiment [2], 406 nM; in experiment [3] it was 1860 nM. For the same compound, the Ratio IC50 in the experiment listed under Homo sapiens [4] stood at 0.5; in the experiment filed under Homo sapiens [5], 0.2.
The matching figures for `O=C1c2ccccc2C(=O)N1Cc1ccc(CCN2CCN(c3ccc(Br)cc3)CC2)cc1`: 3420 nM, 1000 nM, 7430 nM, 0.3 and 0.1.
For `O=C1c2ccccc2C(=O)N1Cc1ccc(CCN2CCN(c3ccccn3)CC2)cc1` the same measures were 49.6 nM, 12.6 nM, 11.3 nM, 0.3 and 1.1.
The matching figures for `O=C1c2ccccc2C(=O)N1Cc1ccc(CCN2CCN(Cc3ccccc3)CC2)cc1`: 1200 nM, 1010 nM, 116 nM, 0.8 and 8.7.
With `N#Cc1ccc(N2CCN(CCc3ccc(CN4C(=O)c5ccccc5C4=O)cc3)CC2)c(F)c1`, the IC50 in experiment [1] is 128 nM; in experiment [2], 34.8 nM; in experiment [3], 957 nM. Moreover, the results for the Ratio IC50 in the experiment filed under Homo sapiens [4] and in the experiment filed under Homo sapiens [5] were 0.3 and 0.04, respectively.
The matching figures for `COc1ccccc1N1CCN(CCc2ccc(CN3C(=O)c4ccccc4C3=O)cc2)CC1`: 30.1 nM, 101 nM, 1240 nM, 3.3 and 0.08.
The matching figures for `N#Cc1ccccc1N1CCN(CCc2ccc(CN3C(=O)c4ccccc4C3=O)cc2)CC1`: 36.1 nM, 180 nM, 16.7 nM, 5 and 10.8.

The values are drawn from ChEMBL document CHEMBL3739328, “Synthesis, structure-activity relationship and biological evaluation of novel arylpiperzines as α1A/1D-AR subselective antagonists for BPH” (Bioorg Med Chem, 2015).
